Test results from ChEMBL document CHEMBL5223075, “Discovery of thienothiazolocarboxamide analogues as novel anti-tubercular agent” (Bioorg Med Chem, 2020).
Values after ≈ are worked out from the molar mass of the structure shown. Active and inactive are the calls of the source. The rule behind the calls is not given here.

Key:
[1] = test system: Mycobacterium tuberculosis; experiment: Antitubercular activity against Mycobacterium tuberculosis H37Rv ATCC 27294 expressing the green fluorescence protein assessed as inhibition of bacterial growth by measuring GFP fluorescence incubated for 5 days by fluorescence based plate reader analysis; format: functional, organism-based; details: H37Rv ATCC 27294, 120 h
Procedure, shortened: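 H37Rv-GFP was grown 14 days in 7H9/OADC/Tween/glycerol/hygromycin, washed, and seeded at ~3×10^6 CFU/mL. Compounds were given as 10-point 2-fold series starting at 20 or 1 µM, in 1% DMSO final. Plates ran 5 days at 37°C, 5% CO2, with rifampicin 1 µg/mL as positive control. GFP fluorescence was read and IC50 taken from a 4-parameter sigmoid fit.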

[2] = test system: Mycobacterium tuberculosis; experiment: Antitubercular activity against Mycobacterium tuberculosis H37Rv ATCC 27294 expressing the green fluorescence protein infected in mouse RAW264.7 cells assessed as inhibition of bacterial growth pre-infected with cell followed by compound addition and measured after 5 days by Hoechst 33342 staining based analysis; format: functional, organism-based; details: H37Rv ATCC 27294, RAW264.7, 120 h
Procedure, shortened: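 RAW 264.7 cells, passages 2-9, were infected with washed H37Rv-GFP at MOI 20 for 2 h at 37°C with shaking. Cells were washed and plated at 20,000/well over 2-fold compound dilutions for 5 days. Nuclei were stained with 5 µM Hoechst (final) and 3 fields/well imaged. Four parameters (cell count, bacterial area, area per infected cell, infected-cell ratio) were each fitted by 4-parameter sigmoid, and the IC50s averaged.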

[3] = Metabolic stability in human liver microsome assessed as phase I mediated metabolite formation by measuring half-life; format: ADME; details: microsomes
[4] = Metabolic stability in mouse liver microsome assessed as phase I mediated metabolite formation by measuring half-life; format: ADME; details: microsomes
[5] = Solubility of the compound at pH 7.4; format: physicochemical; details: buffer
[6] = Solubility of the compound at pH 2.1; format: physicochemical; details: buffer
[7] = Metabolic stability in human liver microsome assessed as phase II mediated metabolite formation by measuring half-life; format: ADME; details: microsomes
[8] = Metabolic stability in mouse liver microsome assessed as phase II mediated metabolite formation by measuring half-life; format: ADME; details: microsomes
[9] = Stability in human plasma measured after 4 hrs; format: ADME, cell-free; details: read-out: Stability
[10] = Stability in mouse plasma measured after 4 hrs; format: ADME, cell-free; details: read-out: Stability
[11] = Protein binding in human plasma; format: ADME, cell-free; details: read-out: PPB (converted)
[12] = Protein binding in mouse plasma; format: ADME, cell-free; details: read-out: PPB (converted)
[13] = Half-life in BALB/c mouse at 2 mg/kg, iv by LC-MS analysis; format: ADME, organism-based; details: in vivo
Procedure, shortened: (§1)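 Female BALB/c mice, 6-8 weeks old. Dosed i.v. at 2 or 3 mg/kg, or orally at 10 mg/kg. Vehicles varied by compound: DMSO/Captisol, DMSO/PEG400/SBE-b-CD, or DMSO/Cremophor EL/Captisol. Blood was held at 4°C within 1 h, then centrifuged at 3200 × g for 10 min at 4°C. Plasma was kept at 4°C, and compound levels were measured by LC-MS.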

[14] = Clearance in BALB/c mouse at 2 mg/kg, iv by LC-MS analysis; format: ADME, organism-based; details: in vivo; procedure, shortened: as §1
[15] = Volume of distribution at steady state in BALB/c mouse at 2 mg/kg, iv by LC-MS analysis; format: ADME, organism-based; details: in vivo, read-out: Vdss; procedure, shortened: as §1
[16] = Cmax in BALB/c mouse at 10 mg/kg, po by LC-MS analysis; format: ADME, organism-based; design: dose 10 mg/kg, route po; details: in vivo; procedure, shortened: as §1
[17] = Stability in human plasma measured after 2 hrs; format: ADME, cell-free; details: read-out: Stability
[18] = Stability in mouse plasma measured after 2 hrs; format: ADME, cell-free; details: read-out: Stability
[19] = test system: A549; experiment: Cytotoxicity against human A549 cells assessed as inhibition of cell growth; format: functional, cell-based
[20] = Cytotoxicity against HEK293 cells assessed as inhibition of cell growth; format: toxicity, cell-based; details: human
[21] = test system: HepG2; experiment: Cytotoxicity against human HepG2 cells assessed as inhibition of cell growth; format: functional, cell-based
[22] = test system: Jurkat; experiment: Cytotoxicity against human Jurkat cells assessed as inhibition of cell growth; format: functional, cell-based
[23] = Genotoxicity in Salmonella typhimurium TA98 by Ames mutagenicity test; format: toxicity; details: salmonella enterica subsp. enterica serovar typhimurium
[24] = Genotoxicity in Salmonella typhimurium TA100 by Ames mutagenicity test; format: toxicity; details: salmonella enterica subsp. enterica serovar typhimurium
[25] = Genotoxicity in Salmonella typhimurium TA98 in the presence of S9 fraction by Ames mutagenicity test; format: toxicity, subcellular; details: salmonella enterica subsp. enterica serovar typhimurium
[26] = Genotoxicity in Salmonella typhimurium TA100 in the presence of S9 fraction by Ames mutagenicity test; format: toxicity, subcellular; details: salmonella enterica subsp. enterica serovar typhimurium
[27] = Half-life in BALB/c mouse at 10 mg/kg, po by LC-MS analysis; format: ADME, organism-based; details: in vivo; procedure, shortened: as §1
[28] = AUClast in BALB/c mouse at 10 mg/kg, po by LC-MS analysis; format: ADME, organism-based; design: dose 10 mg/kg, route po; details: in vivo; procedure, shortened: as §1
[29] = Oral bioavailability in BALB/c mouse at 10 mg/kg by LC-MS analysis; format: ADME, organism-based; details: in vivo; procedure, shortened: as §1
[30] = Drug concentration in BALB/c mouse plasma at 10 mg/kg, po by LC-MS analysis; format: ADME, organism-based; details: in vivo; procedure, shortened: as §1
[31] = Drug concentration in BALB/c mouse lung at 10 mg/kg, po by LC-MS analysis; format: ADME, organism-based; details: in vivo; procedure, shortened: as §1
[32] = Ratio of drug concentration in lung to plasma in BALB/c mouse at 10 mg/kg, po by LC-MS analysis; format: ADME, organism-based; procedure, shortened: as §1
[33] = Tmax in BALB/c mouse at 10 mg/kg, po by LC-MS analysis; format: ADME, organism-based; details: in vivo; procedure, shortened: as §1
[34] = test system: Mycobacterium tuberculosis; experiment: Antibacterial activity against Mycobacterium tuberculosis H37Rv ATCC 27294 infected in BALB/c mouse assessed as reduction in bacterial load in lungs at 25 to 100 mg/kg, po administered five times a week for 28 days; format: functional, organism-based; details: dose 25-100 mg/kg, time 28.0 day
Procedure, shortened: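 Female BALB/c mice, 6-8 weeks old, were infected intranasally with ~300-600 CFU H37Rv, 5 mice per group. Oral gavage began at day 21, 5 days/week for 4 weeks. Lungs were taken a day after the last dose, homogenized in PBS, serially diluted and plated in duplicate on 7H11-OADC agar for 2-5 weeks at 37°C. Detection limit ~2.3 logs. Bonferroni test against vehicle-treated mice.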

Structure (SMILES): COc1ccc(NC(=O)c2cc3sc(N(C)C)nc3s2)cc1
- IC50 [1]: 1600 nM
- IC50 [2]: 270 nM

Structure (SMILES): Cc1nc2cc(NC(=O)c3cc4sc(NCCN5CCOCC5)nc4s3)ccc2o1
- IC50 [1]: 1350 nM
- IC50 [2]: 470 nM
- t1/2 [3]: > 1 h
- t1/2 [4]: > 1 h
- solubility [5]: 2.1 µg/mL (≈ 4.73 µM)
- solubility [6]: 37.1 µg/mL (≈ 83.6 µM)

Structure (SMILES): O=C(Nc1ccc(-c2ccc(Cl)cn2)cc1)c1cc2sc(NCCN3CCOCC3)nc2s1
- IC50 [1]: 3200 nM
- IC50 [2]: 210 nM
- solubility [5]: 0.2 µg/mL (≈ 0.4 µM)
- solubility [6]: 43.4 µg/mL (≈ 86.8 µM)

Structure (SMILES): Cc1nc2cc(NC(=O)c3cc4sc(N5CCOCC5)nc4s3)ccc2o1
- IC50 [1]: 420 nM
- IC50 [2]: 200 nM
- t1/2 [3]: > 1 h
- t1/2 [4]: > 1 h
- solubility [5]: 0.82 µg/mL (≈ 2.05 µM)
- solubility [6]: 5.3 µg/mL (≈ 13.2 µM)
- t1/2 [7]: > 1 h
- t1/2 [8]: > 1 h
- remaining at 4 h [9]: 86.8%
- remaining at 4 h [10]: 74.7%
- fraction unbound [11]: 0.012
- fraction unbound [12]: 0.001
- half-life [13]: 0.33 h
- clearance [14]: 121 mL/min/kg
- Vd [15]: 0.626 L/kg
- Cmax [16]: 313 ng/mL

Structure (SMILES): Cc1nc2cc(NC(=O)c3cc4sc(N(C)CCO)nc4s3)ccc2o1
- IC50 [1]: 880 nM
- IC50 [2]: 1300 nM
- t1/2 [3]: > 1 h
- t1/2 [4]: 0.628 h
- solubility [5]: 4.5 µg/mL (≈ 11.6 µM)
- solubility [6]: 20.6 µg/mL (≈ 53 µM)

Structure (SMILES): COc1ccc(NC(=O)c2cc3sc(N4CCN(C)CC4)nc3s2)cc1
- IC50 [1]: 1300 nM
- IC50 [2]: 110 nM

Structure (SMILES): COc1ccc(NC(=O)c2cc3sc(N4CCOCC4)nc3s2)cc1
- IC50 [1]: 1100 nM
- IC50 [2]: 210 nM
- t1/2 [3]: 0.96 h
- t1/2 [4]: > 1 h

Structure (SMILES): Cc1ccc(-c2ccc(NC(=O)c3cc4sc(NCCN5CCOCC5)nc4s3)cc2)nc1
- IC50 [1]: 1350 nM
- IC50 [2]: 310 nM
- t1/2 [3]: 0.348 h
- t1/2 [4]: 0.452 h
- solubility [5]: 1.3 µg/mL (≈ 2.71 µM)
- solubility [6]: 52.3 µg/mL (≈ 109 µM)

Structure (SMILES): O=C(Nc1ccc(-c2ccc(C(F)(F)F)cn2)cc1)c1cc2sc(NCCN3CCOCC3)nc2s1
- IC50 [1]: 4500 nM
- IC50 [2]: 210 nM
- solubility [5]: 9.8 µg/mL (≈ 18.4 µM)
- solubility [6]: 44.3 µg/mL (≈ 83 µM)

Structure (SMILES): COc1ccc(-c2ccc(NC(=O)c3cc4sc(NCCN5CCOCC5)nc4s3)cc2)nc1
- IC50 [1]: 1350 nM
- IC50 [2]: 190 nM
- t1/2 [3]: < 0.5 h
- t1/2 [4]: < 0.5 h
- solubility [5]: 0.2 µg/mL (≈ 0.404 µM)
- solubility [6]: > 50 µg/mL

Structure (SMILES): COc1ccc(NCc2cc3sc(N4CCCCC4)nc3s2)cc1
- IC50 [1]: > 20000 nM
- IC50 [2]: > 20000 nM

Structure (SMILES): Cc1nc2cc(NC(=O)c3cc4sc(N5CCC(C(=O)N(C)C)CC5)nc4s3)ccc2o1
- IC50 [1]: 500 nM
- IC50 [2]: 510 nM
- t1/2 [3]: > 1 h
- t1/2 [4]: > 1 h
- solubility [5]: 1.2 µg/mL (≈ 2.56 µM)
- solubility [6]: 4 µg/mL (≈ 8.52 µM)
- t1/2 [7]: 1.66 h
- t1/2 [8]: 2.07 h
- remaining at 2 h [17]: 86.1%
- remaining at 2 h [18]: 95.7%
- fraction unbound [11]: 0.049
- fraction unbound [12]: 0.036
- IC50 [19]: > 50000 nM
- IC50 [20]: > 50000 nM
- IC50 [21]: > 50000 nM
- IC50 [22]: > 50000 nM
- Activity [23]: Non-Toxic
- Activity [24]: Non-Toxic
- Activity [25]: Non-Toxic
- Activity [26]: Non-Toxic
- half-life [13]: 0.92 h
- clearance [14]: 11.8 mL/min/kg
- Vd [15]: 0.701 L/kg
- half-life [27]: 0.99 h
- Cmax [16]: 7010 ng/mL
- AUC(0-t) [28]: 10000 ng·h/mL
- bioavailability [29]: 71.2%
- Cp [30]: 4400 ng/mL
- Ct [31]: 2986 ng/mL
- Kp [32]: 0.7
- Tmax [33]: 1 h
- Activity [34]: inactive

Structure (SMILES): COc1ccc(NC(=O)c2cc3sc(N4CCNCC4)nc3s2)cc1
- IC50 [1]: 13700 nM
- IC50 [2]: 2100 nM

Structure (SMILES): Cc1nc2cc(NC(=O)c3cc4sc(N(C)CCCO)nc4s3)ccc2o1
- IC50 [1]: 1000 nM
- IC50 [2]: 700 nM

Structure (SMILES): COc1ccc(NC(=O)c2cc3sc(N4CCCCC4)nc3s2)cc1
- IC50 [1]: 830 nM
- IC50 [2]: 170 nM
